Experimental data reported in article PMC10392308 (Journal of Enzyme Inhibition and Medicinal Chemistry, 2023).
pIC50: −log10 of the molar value. In brackets after ≈: the same amount, converted by molar mass.

Legend:
[1] = Water solubility determination using HPLC; type: physicochemical; details: 37 °C, thermodynamic from solid
Procedure, shortened: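 […] were sonicated 10 min at 37 °C. After standing 1 h, the clear upper liquid was membrane-filtered and injected on HPLC. Water solubility was calculated from peak area using the regression equation.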

AGS = assay: MTT antiproliferative assay, AGS; type: cell-based; details: Homo sapiens, 48 h, read-out: IC50 values, AGS, MTT, 48 h
HCT-116 = assay: MTT antiproliferative assay, HCT-116; type: cell-based; details: Homo sapiens, HCT-116, 48 h, read-out: IC50 values, HCT-116, MTT, 48 h
MGC-803 cells [2] = assay: Cell cycle analysis with flow cytometry; type: cell-based, human; details: for Cells in G1 phase: DMSO 64.36%; for Phase in which the cell cycle is blocked: MGC-803, 18 h; for Cells in S phase: DMSO 20.59%
MGC-803 cells [3] = assay: Apoptosis assay with flow cytometry; type: cell-based, human; details: MGC-803, 18 h, highest value reached; blank control 8.2
VEGF [4] = assay: ELISA for the expression of VEGF in MGC-803 cells; type: cell-based, human; details: for Effect on the expression of VEGF: MGC-803, 0.1, 0.5, 1 µM, hypoxia or not
Procedure, shortened: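 The hypoxia arm used 100 µM CoCl2·6H2O (1% O2) and was run beside 21% O2 cultures. MGC-803 cells were exposed 24 h to test compound at 0.1, 0.5 or 1 µM, with a 0.1% DMSO blank and a positive control. Supernatants were spun at 1000 × g for 20 min at 4 °C, and VEGF was quantified by human VEGF ELISA kit.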

MMP-9 = assay: ELISA for the expression of MMP-9 in MGC-803 cells; type: cell-based, human; details: for MMP-9 expression: control 18.6 ng/ml; for Effect on the expression of MMP-9: MGC-803, 0.1, 0.5, 1 µM
HCT116 cancer cells = assay: In vivo anticancer effect in nude mice inoculated with HCT116 cells; parameters: species or system Balb/c nude mice; details: for Tumour weight / Tumour volume at the end of the administration: compound 2 2.5 and 1 mg/kg, 5-FU 10 mg/kg; for Tumour weight: p < 0.001 vs control; for Tumour volume at the end of the administration: p < 0.01 vs control; for Tumour growth inhibition rate: by tumour weight
Procedure, shortened: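 Female Balb/c nude mice, 8 weeks old, received 0.1 ml of 1 × 10^8/mL HCT116 cells in the right armpit, six mice per group. At about 100 mm3 tumour, dosing began: i.p., 5 ml/kg, once every two days, vehicle 5% DMSO in soybean oil, with a vehicle group and a 5-FU group. Body weight and tumour diameters were taken every 3 d, with volume = A×B²/2. Inhibition = (1 − mean treated/control tumour weight) × 100%.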

TNF-α = assay: ELISA detection of TNF-α in tumour mice; type: in vivo, nude mice; details: serum, compound 2 1 and 2.5 mg/kg, 5-FU 10 mg/kg, vs control
Procedure, shortened: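 HCT116 xenografts (1×10^8 cells/mL, 0.1 ml, right armpit) in 8-week-old female Balb/c nude mice, six per group. Test compound given i.p. in 5% DMSO/soybean oil (5 ml/kg) from ~100 mm3 tumours for 20 days. At sacrifice, serum held 2 h, spun 1000 × g for 20 min, stored −80 °C. TNF-α measured by mouse ELISA kit, six sera per group, triplicate wells.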

tumour tissue = assay: Haematoxylin-eosin staining; type: in vivo, nude mice; details: compound 2 1 and 2.5 mg/kg, 5-FU 10 mg/kg; vs control group
Procedure, shortened: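 Female Balb/c nude mice (8 weeks) bore HCT116 xenografts from 1×10^8 cells/mL, 0.1 ml in the right armpit, six per group. Dosing was i.p. in 5% DMSO/soybean oil at 5 ml/kg, starting at ~100 mm3, for 20 days, with vehicle controls. Tumours collected after sacrifice and stained with haematoxylin-eosin; nuclei blue, cytoplasm red.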

VEGF [5] = assay: Immunohistochemical detection of VEGF expression in tumour tissue; type: in vivo, nude mice; details: compound 2 1 and 2.5 mg/kg, 5-FU 10 mg/kg; p < 0.0001 vs control
zebrafish embryos = assay: Zebrafish embryonic acute toxicity test; type: in vivo
Procedure, shortened: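 Normally developed embryos at 6 hpf were placed in 24-well plates, six per well, and exposed for three days to test compound at 0.1, 0.15, 0.2, 0.3 and 0.5 μM, with a 0.5% DMSO blank. Hatching (shell without membrane) and death (cardiac arrest) were scored every 24 h. Incubation rate = hatched/total embryos × 100%, and mortality = dead/total × 100%.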

zebrafish larvae = assay: Zebrafish adult fish; type: in vivo; details: for Concentrations causing acute toxicity in zebrafish larvae: in vivo
Procedure, shortened: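 Normally developed larvae at 3 dpf were placed in 24-well plates, six per well, and exposed to test compound at 0.1, 0.2, 0.3, 0.4 and 0.5 μM. Mortality was recorded at 24 h and 72 h.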

## CC1=C(O)C(=O)C=C2C1=CC=C1[C@@]2(C)CC[C@@]2(C)[C@@H]3C[C@](C)(C(=O)OCCCO)CC[C@]3(C)CC[C@]12C [Compound 2, 3-Hydroxypropyl (2 R,4aS,6aS,12bR,14aS,14bR)-10-hydroxy-2,4a,6a,9,12b,14a-hexamethyl-11-oxo-1,2,3,4,4a,5,6,6a,11,12b,13,14,14a,14b-tetradecahydropicene-2-carboxylate]
[1]
  solubility at 1 h: 11.8 µg/mL (≈ 23.2 µM)
AGS
  pIC50: 6.48
HCT-116
  pIC50: 6.41 to 6.49
MGC-803 cells [2]; 1 µM, 18 h, MGC-803, DMSO 15.05%
  Cells in G2 phase: 37.01%
MGC-803 cells [2]; 1 µM, 18 h, MGC-803
  Cells in G1 phase: 44.77%
MGC-803 cells [2]
  Phase in which the cell cycle is blocked: G2 phase
MGC-803 cells [3]
  Overall apoptosis rate (early apoptosis + late apoptosis): 13%
VEGF [4]; CoCl2-induced hypoxia, 0.1 µM, control 568.1 pg/ml
  VEGF expression: 430.8 pg/mL
VEGF [4]; CoCl2-induced hypoxia, 0.5 µM, control 568.1 pg/ml
  VEGF expression: 397.5 pg/mL
VEGF [4]; CoCl2-induced hypoxia, 1 µM, control 568.1 pg/ml
  VEGF expression: 328.8 pg/mL
VEGF [4]
  Effect on the expression of VEGF: inhibited the expression of VEGF in a concentration-dependent manner
VEGF [4]; normal oxygen conditions, 0.1 µM, control 531.5 pg/ml
  VEGF expression: 514.1 pg/mL
VEGF [4]; normal oxygen conditions, 0.5 µM, control 531.5 pg/ml
  VEGF expression: 398.1 pg/mL
VEGF [4]; normal oxygen conditions, 1 µM, control 531.5 pg/ml
  VEGF expression: 352.1 pg/mL
MMP-9; MGC-803, 0.5 µM
  MMP-9 expression: 10.04 ng/mL
MMP-9; MGC-803, 1 µM
  MMP-9 expression: 9.64 ng/mL
MMP-9
  Effect on the expression of MMP-9: inhibited the expression of MMP-9 in MGC-803 cells in a concentration-dependent manner
HCT116 cancer cells; 1 mg/kg
  Body weight during the treatment period: no significant changes of body weight
HCT116 cancer cells; 2.5 mg/kg
  Body weight during the treatment period: downward trend
  Mental state of the mice: depressed
HCT116 cancer cells
  Tumour weight: significantly lower than that in the control group
  Tumour volume at the end of the administration: significantly smaller than that of the control
HCT116 cancer cells; high-dose 2.5 mg/kg intraperitoneally
  Tumour growth inhibition rate: 55.82%
HCT116 cancer cells; low-dose 1 mg/kg intraperitoneally
  Tumour growth inhibition rate: 50.83%
TNF-α
  TNF-α content of tumour mice: decreased the TNF-α content significantly in a dose-dependent manner
Tumour tissue
  Morphological changes in tumour tissue (HE): tumour tissue structure was seriously damaged and the cell necrosis was obvious
VEGF [5]
  VEGF expression in tumour tissue (immunohistochemistry): downregulated the VEGF expression significantly
Zebrafish embryos; 0.1 μM
  Acute toxicity for zebrafish embryos: no acute toxicity
Zebrafish embryos; 0.15 μM
  Incubation (hatching) rate of zebrafish embryos: 25%
Zebrafish embryos; 0.2 μM
  Hatching of zebrafish eggs: no eggs hatched
Zebrafish embryos; 0.5 μM, on the first day
  Death rate of zebrafish embryos: 100%
Zebrafish embryos; 0.5 μM, on the fourth day
  Mortality of zebrafish embryos: 100%
Zebrafish larvae; zebrafish larvae, exposed for 72 h
  100% mortality concentration: 0.1 µM
Zebrafish larvae
  Concentrations causing acute toxicity in zebrafish larvae: higher than 0.1 μM

## CC1=C(O)C(=O)C=C2C1=CC=C1[C@@]2(C)CC[C@@]2(C)[C@@H]3C[C@](C)(C(=O)OCCCCO)CC[C@]3(C)CC[C@]12C [Compound 3, 4-Hydroxybutyl (2 R,4aS,6aS,12bR,14aS,14bR)-10-hydroxy-2,4a,6a,9,12b,14a-hexamethyl-11-oxo-1,2,3,4,4a,5,6,6a,11,12b,13,14,14a,14b-tetradecahydropicene-2-carboxylate]
HCT-116
  pIC50: 6.41 to 6.49

## O=c1[nH]cc(F)c(=O)[nH]1 [5-FU, 5-fluorouracil, reference compound]
HCT116 cancer cells; 10 mg/kg intraperitoneally
  Tumour growth inhibition rate: 37.02%
HCT116 cancer cells
  Tumour weight: significantly lower than that in the control group
  Tumour volume at the end of the administration: significantly smaller than that of the control
TNF-α
  TNF-α content of tumour mice: increased the TNF-α content significantly
Tumour tissue
  Morphological changes in tumour tissue (HE): tumour tissue structure was seriously damaged and the cell necrosis was obvious
VEGF [5]
  VEGF expression in tumour tissue (immunohistochemistry): downregulated the VEGF expression significantly

## CC1=C(O)C(=O)C=C2C1=CC=C1[C@@]2(C)CC[C@@]2(C)[C@@H]3C[C@](C)(C(=O)O)CC[C@]3(C)CC[C@]12C [celastrol, Celastrol, reference compound]
[1]
  solubility at 1 h: 6.2 µg/mL (≈ 13.8 µM)
MGC-803 cells [2]; 0.1 µM, 18 h, MGC-803
  Cells in S phase: 19.18%
MGC-803 cells [2]; 1 µM, 18 h, MGC-803
  Cells in S phase: 29.41%
  Cells in G1 phase: 52.96%
MGC-803 cells [2]
  Phase in which the cell cycle is blocked: S phase
MGC-803 cells [3]
  Overall apoptosis rate (early apoptosis + late apoptosis): 9.8%
VEGF [4]
  Effect on the expression of VEGF: inhibited the expression of VEGF in a concentration-dependent manner
MMP-9
  Effect on the expression of MMP-9: inhibited the expression of MMP-9 in MGC-803 cells in a concentration-dependent manner
Zebrafish embryos; 0.2 μM
  Death rate of zebrafish embryos: 50%
Zebrafish embryos; 0.3 or 0.5 μM
  Incubation (hatching) rate of zebrafish embryos: zero
Zebrafish embryos; exposure concentrations of 0.1, 0.15, and 0.2 μM
  Incubation (hatching) rate of zebrafish embryos: more than 75%
Zebrafish larvae
  Concentrations causing acute toxicity in zebrafish larvae: higher than 0.1 μM
